Test results: ChEMBL document CHEMBL3351316, “Scaffold hopping approach on the route to selective tankyrase inhibitors” (Eur J Med Chem, 2014)

Assays:
[1] = target: Poly [ADP-ribose] polymerase 2 (Homo sapiens) (UniProt Q9UGN5); assay: Inhibition of human recombinant PARP2 incubated for 1 hr using histone substrate at 1 uM by luminescence based assay
How it was run: (§1)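 Recombinant PARP enzyme reactions were run in duplicate for 1 h at rt on histone-coated plates in Tris·HCl pH 8.0 buffer with NAD+, biotinylated NAD+ and activated DNA. Detection used streptavidin-HRP for 30 min at rt, then a chemiluminescent developer. % inhibition = 100 − % activity, scaled between the no-compound (100%) and no-enzyme (0%) signals.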

[2] = Lipophilicity, log D of the compound at pH 7.4; format: physicochemical; conditions: buffer
[3] = target: T1, Poly [ADP-ribose] polymerase tankyrase-1 (Homo sapiens, UniProt O95271); assay: Inhibition of GST-tagged human recombinant TNKS1 incubated for 1 hr using NAD+, biotinylated NAD+ and activated DNA by luminescence based assay
T1 sequence (O95271 whole entry): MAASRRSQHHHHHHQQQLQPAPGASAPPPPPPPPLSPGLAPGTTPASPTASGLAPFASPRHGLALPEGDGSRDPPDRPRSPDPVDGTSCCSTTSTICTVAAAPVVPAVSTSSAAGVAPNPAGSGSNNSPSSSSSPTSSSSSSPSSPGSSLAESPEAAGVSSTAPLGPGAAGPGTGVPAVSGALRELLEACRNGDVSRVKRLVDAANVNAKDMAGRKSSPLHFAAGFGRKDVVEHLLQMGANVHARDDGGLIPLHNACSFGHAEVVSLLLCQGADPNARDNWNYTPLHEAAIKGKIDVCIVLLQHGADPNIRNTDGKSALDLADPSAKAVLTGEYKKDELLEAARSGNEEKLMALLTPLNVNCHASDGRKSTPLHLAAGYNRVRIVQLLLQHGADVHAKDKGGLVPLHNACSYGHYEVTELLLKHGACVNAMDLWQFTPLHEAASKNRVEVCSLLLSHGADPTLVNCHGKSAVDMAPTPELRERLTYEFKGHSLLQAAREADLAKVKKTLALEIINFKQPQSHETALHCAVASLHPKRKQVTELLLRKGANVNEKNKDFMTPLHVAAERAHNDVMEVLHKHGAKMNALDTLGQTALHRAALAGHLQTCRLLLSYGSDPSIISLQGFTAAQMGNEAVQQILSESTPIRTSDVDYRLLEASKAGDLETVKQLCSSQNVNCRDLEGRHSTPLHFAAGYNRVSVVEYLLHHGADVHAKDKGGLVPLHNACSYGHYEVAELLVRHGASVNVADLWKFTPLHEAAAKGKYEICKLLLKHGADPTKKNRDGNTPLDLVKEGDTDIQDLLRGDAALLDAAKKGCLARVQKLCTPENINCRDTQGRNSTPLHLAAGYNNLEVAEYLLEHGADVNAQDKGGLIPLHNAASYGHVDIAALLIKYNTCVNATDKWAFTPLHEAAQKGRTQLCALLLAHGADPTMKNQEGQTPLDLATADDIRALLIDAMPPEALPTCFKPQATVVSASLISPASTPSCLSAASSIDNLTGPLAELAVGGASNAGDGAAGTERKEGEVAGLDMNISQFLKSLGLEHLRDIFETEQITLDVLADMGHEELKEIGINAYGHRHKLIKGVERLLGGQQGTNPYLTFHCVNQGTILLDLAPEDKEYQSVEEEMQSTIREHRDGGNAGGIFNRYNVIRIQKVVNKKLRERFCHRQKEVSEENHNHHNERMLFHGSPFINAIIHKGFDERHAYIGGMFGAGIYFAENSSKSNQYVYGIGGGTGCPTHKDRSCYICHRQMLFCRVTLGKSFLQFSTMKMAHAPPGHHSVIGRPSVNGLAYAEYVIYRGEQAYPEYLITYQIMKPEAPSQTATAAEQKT

[4] = target: Protein mono-ADP-ribosyltransferase PARP14 (Homo sapiens) (UniProt Q460N5); assay: Inhibition of human recombinant PARP14 at 100 uM incubated for 1 hr using NAD+, biotinylated NAD+ and activated DNA by luminescence based assay; how it was run: as §1
[5] = target: Tankyrase 1/2 (Homo sapiens) (UniProt Q9H2K2+O95271); assay: Inhibition of tankyrase in human DLD1 cells assessed as reduction in Wnt activity at 10 uM after 24 hrs by TCF-luciferase reporter gene assay; format: cell-based; conditions: DLD-1
How it was run: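 DLD-1 cells were transduced with a TOP-TCF firefly luciferase lentivirus plus a renilla luciferase lentivirus (1:20), with renilla used to normalise for infection efficiency. Compound was tested at 10 μM for 24 h, with DMSO as the negative control. Cells were then lysed for dual-luciferase read-out, and activity was taken as the TOP/RL ratio. Data are the average of at least three separate experiments ± SD.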

[6] = target: Poly [ADP-ribose] polymerase 2 (Homo sapiens) (UniProt Q9UGN5); assay: Inhibition of human recombinant PARP2 incubated for 1 hr using histone substrate at 10 uM by luminescence based assay; how it was run: as §1

Sequence of Poly [ADP-ribose] polymerase 2 (Homo sapiens) (Q9UGN5 whole entry): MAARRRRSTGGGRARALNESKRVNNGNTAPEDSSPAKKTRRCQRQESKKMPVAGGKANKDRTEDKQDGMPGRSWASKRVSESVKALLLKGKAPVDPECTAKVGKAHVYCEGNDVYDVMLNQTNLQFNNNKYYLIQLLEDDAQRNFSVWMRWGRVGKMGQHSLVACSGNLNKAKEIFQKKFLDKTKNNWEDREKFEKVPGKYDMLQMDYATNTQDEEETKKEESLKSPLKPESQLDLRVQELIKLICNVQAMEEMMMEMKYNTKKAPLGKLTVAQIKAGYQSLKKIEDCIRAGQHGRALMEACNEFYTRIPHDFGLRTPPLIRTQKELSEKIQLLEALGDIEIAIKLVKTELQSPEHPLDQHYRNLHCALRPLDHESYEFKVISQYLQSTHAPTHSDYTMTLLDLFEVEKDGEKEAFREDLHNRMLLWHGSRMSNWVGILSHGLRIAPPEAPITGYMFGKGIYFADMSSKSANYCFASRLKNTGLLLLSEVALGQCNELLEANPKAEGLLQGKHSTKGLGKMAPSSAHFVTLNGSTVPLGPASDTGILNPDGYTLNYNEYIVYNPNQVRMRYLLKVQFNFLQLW
Sequence of Tankyrase 1/2 (Homo sapiens) (Q9H2K2 whole entry, looked up, one chain of several): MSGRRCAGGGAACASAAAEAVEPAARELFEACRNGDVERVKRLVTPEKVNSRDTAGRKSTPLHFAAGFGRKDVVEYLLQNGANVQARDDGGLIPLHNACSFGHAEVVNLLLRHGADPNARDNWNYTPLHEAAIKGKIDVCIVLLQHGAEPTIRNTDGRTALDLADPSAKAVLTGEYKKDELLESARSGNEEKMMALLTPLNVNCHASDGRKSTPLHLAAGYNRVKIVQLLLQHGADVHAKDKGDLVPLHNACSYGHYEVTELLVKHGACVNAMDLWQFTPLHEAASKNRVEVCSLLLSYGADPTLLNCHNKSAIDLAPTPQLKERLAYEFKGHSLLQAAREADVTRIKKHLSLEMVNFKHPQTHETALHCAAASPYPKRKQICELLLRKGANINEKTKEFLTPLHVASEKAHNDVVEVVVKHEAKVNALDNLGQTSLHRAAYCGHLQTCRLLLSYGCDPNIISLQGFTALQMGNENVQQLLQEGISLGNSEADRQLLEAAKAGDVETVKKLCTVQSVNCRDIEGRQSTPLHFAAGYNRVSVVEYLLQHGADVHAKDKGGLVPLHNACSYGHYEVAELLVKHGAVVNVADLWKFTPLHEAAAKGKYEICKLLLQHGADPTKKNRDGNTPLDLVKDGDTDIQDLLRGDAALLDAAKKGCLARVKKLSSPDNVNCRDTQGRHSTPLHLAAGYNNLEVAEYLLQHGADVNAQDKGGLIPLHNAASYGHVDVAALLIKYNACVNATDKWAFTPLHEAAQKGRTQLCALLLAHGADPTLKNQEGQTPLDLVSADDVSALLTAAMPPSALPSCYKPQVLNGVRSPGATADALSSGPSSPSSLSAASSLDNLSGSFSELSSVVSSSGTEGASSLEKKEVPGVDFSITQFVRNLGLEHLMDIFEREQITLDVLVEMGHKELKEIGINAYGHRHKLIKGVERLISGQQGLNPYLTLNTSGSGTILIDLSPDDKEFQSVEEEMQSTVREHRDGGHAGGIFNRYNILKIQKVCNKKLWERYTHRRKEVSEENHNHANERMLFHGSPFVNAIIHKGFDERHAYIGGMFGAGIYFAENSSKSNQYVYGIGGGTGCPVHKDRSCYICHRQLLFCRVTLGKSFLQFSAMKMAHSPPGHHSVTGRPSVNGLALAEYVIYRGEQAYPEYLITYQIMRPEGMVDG
Sequence of Protein mono-ADP-ribosyltransferase PARP14 (Homo sapiens) (Q460N5 whole entry): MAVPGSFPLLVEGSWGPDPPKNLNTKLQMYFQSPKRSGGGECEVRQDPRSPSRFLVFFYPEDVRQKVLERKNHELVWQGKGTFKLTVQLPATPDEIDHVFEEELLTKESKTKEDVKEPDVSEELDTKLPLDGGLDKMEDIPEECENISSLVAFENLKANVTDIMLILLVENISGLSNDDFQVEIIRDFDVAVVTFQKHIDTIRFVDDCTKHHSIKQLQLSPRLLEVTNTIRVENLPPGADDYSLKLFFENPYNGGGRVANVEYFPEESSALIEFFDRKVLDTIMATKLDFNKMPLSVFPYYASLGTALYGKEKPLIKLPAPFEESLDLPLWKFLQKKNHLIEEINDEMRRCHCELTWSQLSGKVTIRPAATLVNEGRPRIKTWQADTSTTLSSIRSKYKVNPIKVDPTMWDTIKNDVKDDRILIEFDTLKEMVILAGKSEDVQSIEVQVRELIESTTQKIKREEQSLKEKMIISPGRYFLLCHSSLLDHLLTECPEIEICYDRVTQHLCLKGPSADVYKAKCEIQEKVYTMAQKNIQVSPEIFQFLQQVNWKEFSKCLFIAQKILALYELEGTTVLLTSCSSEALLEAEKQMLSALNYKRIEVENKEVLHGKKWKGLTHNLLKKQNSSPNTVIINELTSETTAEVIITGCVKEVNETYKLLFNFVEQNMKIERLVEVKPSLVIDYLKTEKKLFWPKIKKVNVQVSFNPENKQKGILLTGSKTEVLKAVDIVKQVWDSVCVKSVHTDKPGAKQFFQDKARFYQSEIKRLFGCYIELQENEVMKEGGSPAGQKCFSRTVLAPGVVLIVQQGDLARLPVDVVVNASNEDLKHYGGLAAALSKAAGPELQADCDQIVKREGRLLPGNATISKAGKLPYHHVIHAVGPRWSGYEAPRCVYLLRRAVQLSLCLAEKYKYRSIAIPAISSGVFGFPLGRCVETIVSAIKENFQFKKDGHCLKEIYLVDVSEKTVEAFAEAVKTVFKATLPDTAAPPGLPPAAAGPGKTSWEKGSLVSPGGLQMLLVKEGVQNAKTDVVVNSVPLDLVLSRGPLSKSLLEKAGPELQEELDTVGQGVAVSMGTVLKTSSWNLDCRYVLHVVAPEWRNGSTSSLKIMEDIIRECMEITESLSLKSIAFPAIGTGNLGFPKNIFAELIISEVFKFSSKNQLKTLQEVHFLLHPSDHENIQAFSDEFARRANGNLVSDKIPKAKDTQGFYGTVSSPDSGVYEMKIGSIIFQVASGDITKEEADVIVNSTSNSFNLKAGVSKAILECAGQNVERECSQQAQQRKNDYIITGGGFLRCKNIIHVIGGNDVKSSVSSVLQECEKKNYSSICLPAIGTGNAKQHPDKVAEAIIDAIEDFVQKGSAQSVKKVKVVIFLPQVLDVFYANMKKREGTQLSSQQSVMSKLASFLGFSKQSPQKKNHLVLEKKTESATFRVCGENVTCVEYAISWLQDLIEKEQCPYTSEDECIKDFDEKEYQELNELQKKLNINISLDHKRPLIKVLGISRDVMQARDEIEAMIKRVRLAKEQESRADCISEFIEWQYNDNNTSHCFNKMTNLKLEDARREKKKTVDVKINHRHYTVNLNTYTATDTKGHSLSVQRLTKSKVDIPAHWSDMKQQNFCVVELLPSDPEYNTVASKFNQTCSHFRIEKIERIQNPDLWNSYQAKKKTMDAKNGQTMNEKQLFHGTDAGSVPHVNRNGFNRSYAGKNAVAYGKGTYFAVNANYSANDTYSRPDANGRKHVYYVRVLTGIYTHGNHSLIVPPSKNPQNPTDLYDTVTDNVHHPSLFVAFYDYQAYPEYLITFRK

Row | inhibition [4] [%] | Structure (SMILES) | inhibition [1] [%] | logD [2] | IC50 [3] [nM] | inhibition [5] [%] | inhibition [6] [%]
1 | – | O=c1[nH]c2cc(O)ccc2c2c1sc1ccccc12 | 64 | 3.43 | – | – | –
2 | – | O=c1[nH]ccc2c1sc1ccccc12 | 34 | 3.62 | – | – | –
3 | – | O=c1[nH]c(-c2cccs2)nc2c1sc1ccccc12 | 9 | 3.52 | – | – | –
4 | – | Cc1ccc(-c2nc3c(sc4ccccc43)c(=O)[nH]2)cc1 | 4 | 4.13 | 19.4 | – | –
5 | – | Oc1cc(-c2ccccc2)c2ccccc2n1 | 3 | 3.03 | – | – | –
6 | – | O=c1[nH]c2ccccc2c2c1sc1ccccc12 | 14 | 3.75 | 90 | – | –
7 | – | O=c1[nH]c(-c2ccccc2)nc2c3c(sc12)CCCC3 | 11 | 4.11 | – | – | –
8 | – | O=c1[nH]c(-c2ccccc2)cc2c1sc1ccccc12 | 11 | 3.63 | 181 | – | –
9 | 17 | COc1cccc(/C=C/C(=O)O)c1 | – | – | – | – | –
10 | – | COc1ccc2c(c1)nc(O)c1sc3ccccc3c12 | 27 | 3.59 | – | 37 | –
11 | – | O=c1[nH]c(-c2ccccc2)cc2ccsc12 | 26 | 2.53 | – | – | –
12 | – | O=c1[nH]c2ccccc2c2c1sc1ccc(O)cc12 | 93 | 3.44 | – | – | –
13 | – | COc1ccc2c(c1)[nH]c(=O)c1sc3ccc(OC)cc3c12 | 12 | 3.43 | – | – | –
14 | – | O=c1[nH]c(-c2ccccc2)nc2c1sc1ccccc12 | 0 | 3.62 | – | – | –
15 | – | O=c1[nH]c2ccccc2c2ccsc12 | 91 | 2.65 | – | – | –
16 | – | O=c1[nH]c(C2CCCCC2)nc2c1sc1ccccc12 | 14 | 3.89 | – | – | –
17 | – | COc1ccc2sc3c(O)nc4ccccc4c3c2c1 | 17 | 3.59 | – | 21 | –
18 | – | Oc1nc(-c2ccc(C(F)(F)F)cc2)nc2c1CSCC2 | – | – | – | – | 100
19 | – | O=c1[nH]ccc2ccsc12 | 24 | 1.24 | – | – | –
